# From PubChem BioAssay
# Active and inactive are the calls of the source.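 The calls were made as follows, unless noted: active = GFP response above 150% of the DMSO level; inconclusive = fewer than 70 events counted for a yeast strain; inactive = the rest.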
# Assays:
# [1] = RPL19A-GFP modulators, yeast TOR pathway, confirmation, cell-based, S. cerevisiae, flow cytometry, cherry picks, mother/daughter gates (AID 2270;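 active = GFP response below 50% of the DMSO control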); settings: S. cerevisiae RPL19A-GFP strain, 3 h, at 10 µM, stronger effect = lower value, 100 = same GFP as DMSO wells
# [2] = LAP4-GFP expression modulators in yeast, confirmation, cell-based, cherry picks, flow cytometry, mother/daughter gates (AID 2271;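 active = GFP response above 150% of the DMSO control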;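 also: ratio of sample to DMSO plate mean so 100% equals DMSO level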); settings: S. cerevisiae LAP4-GFP strain, 3 h, at 10 µM, stronger effect = higher value, 100 means same as DMSO control
# Outline: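 Measured by: GFP by flow cytometry. Test system: GFP-fusion yeast strain. Input: yeast cells seeded at OD600 of 0.2. Timing: 30 °C, 3 h compound incubation, rotating. Buffer or medium: synthetic complete medium for yeast. Benchmarks: DMSO-only negative wells, rapamycin 400 ng/mL positive wells. Compound: 10 µM single dose.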
# [3] = modulators of MEP2-GFP levels in yeast, confirmation, S. cerevisiae, flow cytometry GFP, cherry picks (AID 2272;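 active = GFP response above 150% of the DMSO control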;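 also: ratio of well signal to plate DMSO mean so 100% equals DMSO level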); settings: S. cerevisiae MEP2-GFP strain, 3 h, at 10 µM, stronger effect = higher value
# [4] = AGP1-GFP expression modulators, hit retest, confirmation, cell-based, flow cytometry, S. cerevisiae, cherry picks (AID 2273);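 also: median GFP channel fluorescence over the whole cell population gate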; settings: S. cerevisiae AGP1-GFP strain, 3 h, at 10 µM
# [5] = modulators of CIT2-GFP expression in yeast, confirmation, S. cerevisiae, GFP fusion, cherry picks, mother/daughter gates (AID 2274); settings: S. cerevisiae CIT2-GFP strain, flow cytometry, 3 h, at 10 µM, stronger effect = higher value
# [6] = measured here: daughter cell gate
# [7] = measured here: mother cell gate
# [8] = measured here: daughter cell gate response
# [9] = measured here: mother cell gate response
SMILES,GFP response vs DMSO [1],"GFP response vs DMSO [1, 6] [%]","GFP response vs DMSO [1, 7] [%]",GFP response relative to DMSO [2],"GFP response relative to DMSO [2, 8] [%]","GFP response relative to DMSO [2, 9] [%]",GFP response vs DMSO [3],"GFP response, % of DMSO [4]","GFP response, % of DMSO [5]","GFP response, % of DMSO [5, 6] [%]","GFP response, % of DMSO [5, 7] [%]"
Cc1ccc(N2C(=O)C(Cl)=C(Nc3c(C)n(C)n(-c4ccccc4)c3=O)C2=O)cc1,96.9% (inactive),93.9,96.1,101% (inactive),101,101,101% (inactive),105% (inactive),100% (inactive),103,100
O=C(CSc1nc2ccsc2c(=O)n1CC1CCC(C(=O)O)CC1)c1ccc(F)cc1 (stereo unspecified),102% (inactive),100,103,89% (inactive),89.5,91.1,100% (inactive),94.6% (inactive),92.6% (inactive),94.8,92.3
Cc1ccc(C=C2C(Cl)=C(Cl)C(Cl)=C2Cl)cc1,103% (inactive),102,97.7,148% (inactive),139,161,114% (inactive),105% (inactive),106% (inactive),105,94.7
Cc1nc(Sc2ccccc2)c(C#N)c(C)c1[N+](=O)[O-],98.2% (inactive),99.4,96.6,94.1% (inactive),92.8,91.9,109% (inactive),88.4% (inactive),115% (inactive),117,113
O=C1c2ccsc2SCCN1Cc1ccc(F)cc1,97% (inactive),94.4,100,111% (inactive),110,113,90.5% (inactive),97.3% (inactive),100% (inactive),103,89.5
Cc1nc(C)c(-c2csc(NCCc3ccccc3)n2)s1,96.7% (inactive),96.4,95.9,112% (inactive),105,113,112% (inactive),96.6% (inactive),108% (inactive),110,107
CCCS(=O)(=O)N1CCC(C(=O)c2cccc(C(F)(F)F)c2)CC1,98.8% (inactive),97,98.2,101% (inactive),98.7,102,100% (inactive),97.8% (inactive),91.3% (inactive),93.2,89.1
CCOc1cc(/C=C2\N=C(C)OC2=O)cc(Br)c1OCC(=O)OC,98.2% (inactive),100,96.9,133% (inactive),128,134,102% (inactive),94% (inactive),99.3% (inactive),102,94.5
COc1ccccc1C1CC(c2c(-c3ccccc3)c3cc(Cl)ccc3[nH]c2=O)=NN1S(C)(=O)=O (stereo unspecified),97.6% (inactive),98.9,97.4,106% (inactive),107,105,119% (inactive),96.4% (inactive),113% (inactive),112,112
Clc1cccc(Cn2ncc3ccccc32)c1,95% (inactive),95.1,94.9,103% (inactive),102,103,92% (inactive),94.1% (inactive),95.5% (inactive),95.4,95
COC(=O)c1ccc(/C=N/NC(=O)c2cccc(F)c2)cc1,99.9% (inactive),99.3,98.6,103% (inactive),102,101,104% (inactive),99.3% (inactive),99.3% (inactive),100,99.1
Oc1ccc(-c2nc3ccccn3c2NCc2ccco2)cc1,96.8% (inactive),98.4,97.1,101% (inactive),99.2,99.3,102% (inactive),96.2% (inactive),103% (inactive),105,101
CCCCOc1c(Br)cc(/C=C2\N=C(C)OC2=O)cc1OCC,97.8% (inactive),98.4,97.7,106% (inactive),102,106,100% (inactive),101% (inactive),98.3% (inactive),99.1,98.5
COc1cccc2c1Oc1ncccc1N(C(=O)CCC(=O)NCc1cccc(C)c1)C2,98.4% (inactive),98.6,99.2,97.9% (inactive),97.6,98.3,100% (inactive),97.6% (inactive),105% (inactive),106,104
Cc1ccc(N2C(=O)CC(Sc3ncn[nH]3)C2=O)cc1C (stereo unspecified),106% (inactive),111,101,137% (inactive),133,140,109% (inactive),100% (inactive),104% (inactive),112,97.3
CCC(=O)Oc1oc(-c2ccccc2)nc1C=Nc1ccc(C)cc1,103% (inactive),103,103,111% (inactive),113,113,126% (inactive),102% (inactive),108% (inactive),110,109
COc1ccc(/C=C/C(=O)C2C(=O)C=C(C)OC2=O)cc1O (stereo unspecified),101% (inactive),102,101,123% (inactive),118,125,112% (inactive),101% (inactive),101% (inactive),104,96.8
O=C(/C=C/c1ccnc2ccccc12)c1cccs1,101% (inactive),98.8,99.5,172% (active),156,171,126% (inactive),112% (inactive),90.7% (inactive),94.6,84
N#CC(C(=O)NCc1ccccc1)c1nc2ccccc2nc1N1CCCC1 (stereo unspecified),103% (inactive),102,104,114% (inactive),108,117,117% (inactive),99.6% (inactive),111% (inactive),108,109
CC(=O)Oc1c(C)cc(Cl)cc1C(=O)Nc1ccc([N+](=O)[O-])cc1Cl,97% (inactive),96,98.2,91.2% (inactive),92,93,101% (inactive),97.9% (inactive),90.9% (inactive),93.7,89.8
Cc1cc(NCCCN2CCOCC2)n2nc(C)c(-c3ccccc3)c2n1,95.8% (inactive),94.7,94.4,100% (inactive),97.5,100,99.3% (inactive),100% (inactive),101% (inactive),101,100
O=C(O)C1Sc2[nH]c(=O)sc2C2c3cc(Br)ccc3OC(=O)C12 (stereo unspecified),96.3% (inactive),97.6,96.8,171% (active),150,200,195% (active),102% (inactive),111% (inactive),108,113
Cc1ccc(S(=O)(=O)N(CC(=O)Nc2cccnc2)c2ccccc2C)cc1,104% (inactive),100,105,97% (inactive),95.9,97.3,105% (inactive),98.6% (inactive),94.4% (inactive),92,94.4
COCCN(CCOC)S(=O)(=O)c1ccc(C(=O)Nc2nnc(C3CC3)o2)cc1,101% (inactive),99.8,101,93.8% (inactive),94.1,95.2,100% (inactive),101% (inactive),106% (inactive),105,106
CC(Oc1ccc(Br)cc1)C(=O)Nc1nc(-c2ccccn2)cs1 (stereo unspecified),104% (inactive),95.9,105,241% (active),184,258,117% (inactive),92.9% (inactive),98.3% (inactive),97.2,93.8
CC(=O)SC(C[N+](=O)[O-])c1cn(C(C)=O)c2ccccc12 (stereo unspecified),98.6% (inactive),102,90.1,242% (active),216,236,96.8% (inactive),98% (inactive),94.4% (inactive),97.4,88.2
